Article PMC4474499 (Science Advances, 2015)

Tests used:
human TLR8 = biological target: T1, human TLR8 (Homo sapiens, UniProt Q9NR97); assay: SEAP reporter gene detection assay in HEK-Blue TLR8 cells; format: cell-based; conditions: 0 to 20 μM, 24 hours
T1 sequence (Q9NR97 27-1041): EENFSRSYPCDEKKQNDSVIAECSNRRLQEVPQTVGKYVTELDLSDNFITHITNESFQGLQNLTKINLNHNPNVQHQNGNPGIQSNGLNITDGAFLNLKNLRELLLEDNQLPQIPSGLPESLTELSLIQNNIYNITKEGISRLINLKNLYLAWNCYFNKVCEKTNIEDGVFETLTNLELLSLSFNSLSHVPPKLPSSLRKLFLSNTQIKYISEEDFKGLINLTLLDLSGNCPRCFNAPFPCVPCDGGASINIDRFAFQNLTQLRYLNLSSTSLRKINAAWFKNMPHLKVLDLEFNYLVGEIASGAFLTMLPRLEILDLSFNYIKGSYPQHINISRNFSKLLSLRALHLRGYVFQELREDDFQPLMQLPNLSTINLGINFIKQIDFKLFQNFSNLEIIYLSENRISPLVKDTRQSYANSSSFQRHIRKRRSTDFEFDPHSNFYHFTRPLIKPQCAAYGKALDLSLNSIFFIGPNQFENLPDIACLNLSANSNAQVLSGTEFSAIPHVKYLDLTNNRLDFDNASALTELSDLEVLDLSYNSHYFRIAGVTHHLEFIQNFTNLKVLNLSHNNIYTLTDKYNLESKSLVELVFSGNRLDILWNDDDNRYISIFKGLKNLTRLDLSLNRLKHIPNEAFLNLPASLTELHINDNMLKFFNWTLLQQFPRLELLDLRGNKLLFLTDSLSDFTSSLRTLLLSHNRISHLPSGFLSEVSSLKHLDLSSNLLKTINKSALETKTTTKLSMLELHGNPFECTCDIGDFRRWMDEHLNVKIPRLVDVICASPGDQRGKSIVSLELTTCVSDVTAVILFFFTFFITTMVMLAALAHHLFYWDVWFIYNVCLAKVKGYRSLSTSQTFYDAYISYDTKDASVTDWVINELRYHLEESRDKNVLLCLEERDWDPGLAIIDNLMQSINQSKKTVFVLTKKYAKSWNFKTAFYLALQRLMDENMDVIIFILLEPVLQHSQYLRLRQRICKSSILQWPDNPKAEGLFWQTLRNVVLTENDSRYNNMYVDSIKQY
In short: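 HEK 293 cells stably carrying the human TLR and a SEAP reporter, 4 × 10^4/well, grown 24 h. Then 24 h in Opti-MEM/0.5% FBS with test compound. Positive controls: poly(I:C) 0–10.9 μg/ml (TLR3), LPS 0–36.5 ng/ml (TLR4), FLA-BS 0–10 μg/ml (TLR5), R848 0–6 μg/ml (TLR7, TLR8). Supernatant heated 30 min at 65°C, then CSPD substrate added; luminescence read after 20 min.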

Raw 264.7 cells [1] = assay: In vitro NO activation assay for Raw 264.7 cells; format: cell-based, mouse; conditions: Raw 264.7 cells, 24 hours
In short: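 RAW 264.7 cells, 80,000/well, grown 24 h. Non-adherent cells removed; medium changed to unsupplemented RPMI 1640. Treated 24 h with test compound, or 66 nM (100 ng/ml) Pam3CSK4 as control. Supernatant reacted 15 min in the dark with 2,3-diaminonaphthalene in HCl, quenched with NaOH. Fluorescence read at ex 365/em 450 nm; nitrite calculated from a standard curve.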

[2] = tested on: primary rat macrophage cells; assay: Primary peritoneal macrophage NO activation assay; format: cell-based; conditions: 24 hours
In short: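 Peritoneal cells from Sprague-Dawley rats collected by HBSS lavage, then red cells lysed. Seeded at 40,000/well in Iscove's medium with 10% FBS; adhered 2 h; non-adherent cells washed off; cultured overnight. Serum-free Iscove's then given with test compound, or 66 nM Pam3CSK4, for 24 h. Supernatant nitrite measured by diaminonaphthalene fluorescence.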

Raw 264.7 cells [3] = assay: Quantitative RT-PCR of mRNA levels in Raw 264.7 macrophage cells; format: cell-based, mouse
In short: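 RAW 264.7 cells, 1 × 10^6/well, grown 24 h, then given fresh RPMI 1640. Exposed to test compound, or 33 nM (50 ng/ml) Pam3CSK4, for 0, 2, 8 or 24 h. Cells washed in cold PBS and frozen. Total RNA extracted (RNeasy) for qRT-PCR. Fold change calculated by ΔΔCt versus DMSO-treated cells, means ± SD.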

TLR1 = biological target: T2, TLR1 (Homo sapiens, UniProt Q15399); assay: Microscale thermophoresis; format: binding
T2 sequence (Q15399 25-580 limits assumed): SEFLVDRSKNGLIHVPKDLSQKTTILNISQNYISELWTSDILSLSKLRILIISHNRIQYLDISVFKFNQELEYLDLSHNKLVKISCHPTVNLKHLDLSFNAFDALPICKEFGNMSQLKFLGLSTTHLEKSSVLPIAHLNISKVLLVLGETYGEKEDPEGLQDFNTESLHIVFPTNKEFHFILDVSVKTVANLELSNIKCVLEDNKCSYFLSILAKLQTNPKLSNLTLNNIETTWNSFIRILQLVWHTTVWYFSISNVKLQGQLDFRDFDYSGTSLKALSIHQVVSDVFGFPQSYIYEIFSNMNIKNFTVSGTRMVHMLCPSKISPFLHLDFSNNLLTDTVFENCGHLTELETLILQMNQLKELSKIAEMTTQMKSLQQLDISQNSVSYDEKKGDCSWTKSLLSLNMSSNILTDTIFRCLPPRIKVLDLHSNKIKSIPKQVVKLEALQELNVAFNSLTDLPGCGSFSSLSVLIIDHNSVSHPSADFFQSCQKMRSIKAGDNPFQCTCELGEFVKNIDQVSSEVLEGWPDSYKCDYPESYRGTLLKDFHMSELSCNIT
In short: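 Human TLR1 expressed in baculovirus-infected High Five insect cells and purified on protein A Sepharose. Labelled with NT-647 and held at 10 nM. Test compound varied 0.31 nM–10 μM. Buffer: 50 mM Tris-HCl pH 7.6, 150 mM NaCl, 10 mM MgCl2, 0.05% Tween 20, in glass capillaries. Apparent Kd fitted from thermophoresis.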

HEK-Blue hTLR2 cells = assay: MTT cell viability assay in HEK-Blue hTLR2 cells; format: cell-based, human; conditions: up to 100 μM, 24 h
In short: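 HEK-Blue hTLR2 cells, 40,000/well in DMEM/10% FBS, grown 24 h at 37°C, 5% CO2. Medium then replaced by Opti-MEM (0.5% FBS, non-essential amino acids) with compounds at 0–100 μM for 24 h. MTT added for 4 h; formazan dissolved in DMSO; A560 read. Cytotoxicity % = 1 − (sample − blank)/(control − blank), ×100.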

activation of SEAP signaling, TLR8 (human TLR8): not in other TLR-overexpressing cells
Kd (TLR1): 229 ± 66 nM
SMILES: CNc1ccc([N+](=O)[O-])cc1-n1cnc(-c2ccc(C(F)(F)F)cc2)c1 [CU-T12-9, N-methyl-4-nitro-2-(4-(4-(trifluoromethyl)phenyl)-1H-imidazol-1-yl)aniline]
NO production (Raw 264.7 cells [1]): efficiently triggered NO production
NO production [2]: efficiently triggered NO production
TLR1 mRNA (Raw 264.7 cells [3]; 1 μM CU-T12-9, 24 hours): potently increased
time of highest TLR2 mRNA expression (Raw 264.7 cells [3]; 1 μM CU-T12-9 or 33 nM (50 ng/ml) Pam3CSK4, measured at 2, 8, 24 hours): 2 h
IL-10 mRNA (Raw 264.7 cells [3]; 2 hours, decreased over time): up-regulated
TNF mRNA expression (Raw 264.7 cells [3]; over time, maximal expression after 8 hours): increased
iNOS mRNA expression (Raw 264.7 cells [3]; over time, peaked at 24 hours): increased
cytotoxicity (HEK-Blue hTLR2 cells): negligible cytotoxicity
